Reference: article PMC4083419 (Nature Communications, 2014)
Read-outs that look alike come from different tables or passages of the source.

How the values were obtained:
[1] = biological target: T1, PhENR (Pyrococcus horikoshii, UniProt O58586); test: Biocatalytic transformations with PhENR; type: biochemical; conditions: for acceptance as substrate: substrate scope
Procedure, shortened: (§1)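 Substrate (10 mM) was reduced with NADH or NADPH (15 mM) and enzyme in 50 mM buffer. The initial aerobic screen used Tris-HCl at pH 7, 8 or 9. Optimised anaerobic runs used degassed buffer under an Ar flush: 50 mM phosphate for TtENR, 50 mM Tris-HCl for PhENR, both pH 7, with NADPH. Mixtures were shaken 24 h at 30 °C, 120 r.p.m., then EtOAc-extracted. Conversion was read by achiral GC, e.e. by chiral GC or HPLC. One substrate was given in DMF (1% final).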

[2] = biological target: T2, TtENR (Thermus thermophilus, UniProt P83818); test: Biocatalytic transformations with TtENR; type: biochemical; conditions: for acceptance as substrate: substrate scope, Table 1
T2 sequence (P83818 1-178): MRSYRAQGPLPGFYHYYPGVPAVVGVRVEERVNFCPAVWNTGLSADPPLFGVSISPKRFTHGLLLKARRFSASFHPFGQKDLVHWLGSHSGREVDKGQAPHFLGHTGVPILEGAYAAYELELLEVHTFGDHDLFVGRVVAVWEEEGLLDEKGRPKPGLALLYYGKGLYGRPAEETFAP
Procedure, shortened: as §1

[3] = biological target: T2, TtENR; test: UV-visible difference titration of ligands with TtENR; type: binding
Procedure, shortened: (§2)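 UV–visible difference titrations at 25 °C in tandem cuvettes. Putative ligand (enones, enals, a quinone or a hydroxybenzaldehyde) was added both to enzyme solution in the sample cell and to 50 mM Tris-HCl pH 7.5 buffer in the reference cell. Spectral changes were followed as a function of ligand concentration.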

[4] = biological target: T1, PhENR; test: UV-visible difference titration of ligands with PhENR; type: binding
Procedure, shortened: as §2

[5] = system: yeast OYE; conditions: cited from earlier work; for rate of reduction of the flavin cofactor: biphasic kinetics
[6] = biological target: yeast OYE; conditions: read-out: dissociation constant (Kd); cited from earlier work
[7] = biological target: T2, TtENR; test: Stopped-flow reductive half reaction of TtENR; type: biochemical; conditions: monophasic, 37 °C, 100 mM Tris-HCl pH 7.4
Procedure, shortened: (§3)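 Anoxic stopped-flow at 37 °C in a glove box, single-mixing mode. Enzyme was mixed with NADPH or NADH at 0.4–10.0 mM in 100 mM Tris-HCl pH 7.4, with nitrogen-flushed buffers. Flavin reduction was monitored as A458 change with a diode-array detector.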

[8] = biological target: T1, PhENR; test: Stopped-flow reductive half reaction of PhENR; type: biochemical; conditions: monophasic, 37 °C, 100 mM Tris-HCl pH 7.4
Procedure, shortened: as §3

[9] = biological target: T2, TtENR; test: Steady-state turnover; type: biochemical; conditions: NADPH and dioxygen as substrates, 50 mM potassium phosphate pH 7.0, 75 °C
[10] = biological target: T2, TtENR; test: Stopped-flow reoxidation of reduced TtENR; type: biochemical; conditions: air-saturated buffer
Procedure, shortened: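 Enzyme in 50 mM potassium phosphate pH 7.0 was reduced anoxically with sodium dithionite, and excess dithionite was removed on a desalting column inside a glove box. Reduced enzyme was mixed in single-mixing stopped-flow at 37 °C with substrate at various concentrations or with air-saturated buffer. FMN reoxidation was followed at A458 by diode array. Curves were fitted with a two-exponential function.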

T1 sequence (O58586 whole entry): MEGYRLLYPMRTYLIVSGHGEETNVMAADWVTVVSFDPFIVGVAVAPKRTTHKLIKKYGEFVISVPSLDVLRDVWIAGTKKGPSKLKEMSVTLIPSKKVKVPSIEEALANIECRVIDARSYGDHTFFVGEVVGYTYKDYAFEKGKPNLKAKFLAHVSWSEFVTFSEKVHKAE

Q: What does the source list for CC(C)=CCCC(C)=CC=O (mixture of isomers) [Compound 4a, citral]?
A: acceptance as substrate ([1]; Table 1): good substrates; acceptance as substrate [2]: good substrates

Q: What does the source list for CC1CC(=O)N(c2ccccc2)C1=O (racemic) [Compound 5b, rac-N-phenyl-2-methylsuccinimide]?
A: stereopreference compared with typical OYEs [1]: inverted stereopreference; acceptance as substrate ([1]; Table 1): good substrates; stereopreference compared with typical OYEs [2]: inverted stereopreference; acceptance as substrate [2]: good substrates

Q: Which Kd [3] does the source give for O=C1C=CC(=O)C=C1 [1,4-benzoquinone] here?
A: 580 µM

Q: What about the Kd [4] of the same compound?
A: 1800 µM

Q: With O=C1C=CCCC1 [Compound 1a, 2-Cyclohexen-1-one] as the compound, how does the oxidative rate kox [5] read?
A: 102 s⁻¹

Q: And the Kd [3]?
A: 40000 µM

Q: And the acceptance as substrate ([1]; Table 1)?
A: accepted but at lower conversion rates

Q: And the Kd [6]?
A: 32 µM

Q: And the acceptance as substrate [2]?
A: accepted but at lower conversion rates

Q: What about the Kd [4] of the same compound?
A: 76000 µM

Q: Which “stereopreference compared with typical OYEs” value [1] does the source give for CC1=CC(=O)CC(C)(C)C1=O [Compound 2a, 2,6,6-trimethylcyclohex-2-ene-1,4-dione] here?
A: inverted stereopreference

Q: What about the acceptance as substrate ([1]; Table 1) of the same compound?
A: good substrates

Q: And the “stereopreference compared with typical OYEs” value [2]?
A: inverted stereopreference

Q: What about the acceptance as substrate [2] of the same compound?
A: good substrates

Q: For CC/C=C(\C)C=O [Compound 3a, (E)-2-methylpent-2-enal], which conversion ([1]; Table 1) is on record?
A: full conversion

Q: What about the acceptance as substrate ([1]; Table 1) of the same compound?
A: good substrates

Q: And the acceptance as substrate [2]?
A: good substrates

Q: With NC(=O)C1=CN([C@@H]2O[C@H](COP(=O)(O)OP(=O)(O)OC[C@H]3O[C@@H](n4cnc5c(N)ncnc54)[C@H](O)[C@@H]3O)[C@@H](O)[C@H]2O)C=CC1 [NADH] as the compound, how does the “reductive rate (kred)” value [7] read?
A: 0.25 s⁻¹

Q: With NC(=O)C1=CN([C@@H]2O[C@H](COP(=O)(O)OP(=O)(O)OC[C@H]3O[C@@H](n4cnc5c(N)ncnc54)[C@H](OP(=O)(O)O)[C@@H]3O)[C@@H](O)[C@H]2O)C=CC1 [NADPH] as the compound, how does the “rate of reduction of the flavin cofactor” value ([5]; first printed rate) read?
A: 1.18 s⁻¹

Q: And the “rate of reduction of the flavin cofactor” value ([5]; second printed rate)?
A: 0.3 s⁻¹

Q: What about the “reductive rate (kred)” value [8] of the same compound?
A: 0.06 s⁻¹

Q: And the “reductive rate (kred)” value [7]?
A: 0.15 s⁻¹

Q: And the turnover rate kcat [9]?
A: 0.36 s⁻¹

Q: And the Km ([9]; read-out: KM(NADPH))?
A: 50 µM

Q: Which “kox, reoxidation of the cofactor” value [10] does the source give for O=O [dioxygen] here?
A: 57 s⁻¹

Q: For O=Cc1ccc(O)cc1 [pHB, p-hydroxybenzaldehyde], which Kd [3] is on record?
A: 25 µM

Q: What about the Kd [4] of the same compound?
A: 36 µM
